Reference: publication PMC2834294 (Chemistry & biology, 2010)

What was measured:
Type in all cases: cell-based
[1] = biological target: T1, TRPML3 (Homo sapiens, UniProt Q8TDD5); experiment: Fura-2 calcium imaging, HEK293 cells transiently expressing TRPML3; conditions: for ⊗F340/F380 (TRPML3): 10 µM compound, mean ±SEM (n≥3)
T1 sequence (Q8TDD5 1-553): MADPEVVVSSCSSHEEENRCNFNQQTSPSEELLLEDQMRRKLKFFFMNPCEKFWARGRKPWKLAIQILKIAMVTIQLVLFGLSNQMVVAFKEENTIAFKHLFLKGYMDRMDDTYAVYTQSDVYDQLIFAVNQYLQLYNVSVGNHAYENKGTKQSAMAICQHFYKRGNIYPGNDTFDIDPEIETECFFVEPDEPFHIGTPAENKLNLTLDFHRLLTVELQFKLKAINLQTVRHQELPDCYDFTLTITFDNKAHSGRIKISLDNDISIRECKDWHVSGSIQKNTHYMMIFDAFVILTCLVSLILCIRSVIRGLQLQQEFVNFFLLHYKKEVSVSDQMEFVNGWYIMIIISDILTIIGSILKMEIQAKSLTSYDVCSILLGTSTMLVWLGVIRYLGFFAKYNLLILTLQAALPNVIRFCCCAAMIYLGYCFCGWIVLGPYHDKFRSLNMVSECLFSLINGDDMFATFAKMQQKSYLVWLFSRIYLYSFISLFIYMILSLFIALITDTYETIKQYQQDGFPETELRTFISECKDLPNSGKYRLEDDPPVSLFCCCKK
Method in brief: (§1)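 HEK293 cells were transiently transfected (Genejammer) with the human channel construct or YFP control and measured 24 h later. Cells on glass coverslips were loaded with 4 µM fura-2-AM in bath solution (mM: 138 NaCl, 6 KCl, 2 MgCl2, 2 CaCl2, 10 HEPES, 5.5 D-glucose; pH 7.4). Compounds were applied at 10 µM and the F340/F380 ratio recorded. Values are mean ± SEM, n≥3.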

[2] = biological target: T1, TRPML3; experiment: Whole-cell patch-clamp, HEK293 cells transiently transfected with TRPML3; conditions: for nA/pF (-80 mV) (TRPML3): current density at −80 mV, 10 µM in standard bath solution, mean ±SEM (n≥3); for average current density relative to constitutively active TRPML3 A419P: whole-cell, −80 mV
Method in brief: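 Whole-cell patch clamp was done on HEK293 cells 24 h after transient transfection with human TRPML3 or YFP; constitutively active TRPML3(A419P) cells served as positive control. Bath solution (mM): 138 NaCl, 5.4 KCl, 2 MgCl2, 2 CaCl2, 10 HEPES, 10 d-glucose; pH 7.4. Pipette solution (mM): 140 CsCl, 10 HEPES, 3 ATP-Na, 1 BAPTA, 2 MgCl2; pH 7.2. Compounds at 10 µM were perfused. Capacitance-normalized current at −80 mV is reported as mean ± SEM, n≥3.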

[3] = biological target: T1, TRPML3; conditions: HEK293, read-out: Max % Activation (TRPML3)
Method in brief: (§2)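 HEK293 lines stably expressed YFP-fused human TRPML3 or zebrafish TRPN1 (G418 0.8 mg/ml, twice subcloned) and were plated at 1,500 cells/well for 23 h at 37 °C. After Fluo-8 loading (1 h 37 °C, 30 min RT), a 5 s basal read and 120 s post-addition read were taken. Max/basal ratios were normalized to DMSO and carbachol (87 µM).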

[4] = biological target: danio rerio TRPN1 (Danio rerio, UniProt Q7T1G6); conditions: for Emax: HEK293, read-out: Max % Activation (Control)
Method in brief: as §2

[5] = tested on: YFP-expressing HEK293 cells; experiment: Fura-2 calcium imaging, YFP-expressing HEK293 cells; conditions: mean ±SEM (n≥3)
Method in brief: as §1

[6] = biological target: T1, TRPML3; experiment: Whole-cell patch-clamp with intracellular application; conditions: whole-cell, −80 mV

danio rerio TRPN1, sequence (Q7T1G6 1-1614): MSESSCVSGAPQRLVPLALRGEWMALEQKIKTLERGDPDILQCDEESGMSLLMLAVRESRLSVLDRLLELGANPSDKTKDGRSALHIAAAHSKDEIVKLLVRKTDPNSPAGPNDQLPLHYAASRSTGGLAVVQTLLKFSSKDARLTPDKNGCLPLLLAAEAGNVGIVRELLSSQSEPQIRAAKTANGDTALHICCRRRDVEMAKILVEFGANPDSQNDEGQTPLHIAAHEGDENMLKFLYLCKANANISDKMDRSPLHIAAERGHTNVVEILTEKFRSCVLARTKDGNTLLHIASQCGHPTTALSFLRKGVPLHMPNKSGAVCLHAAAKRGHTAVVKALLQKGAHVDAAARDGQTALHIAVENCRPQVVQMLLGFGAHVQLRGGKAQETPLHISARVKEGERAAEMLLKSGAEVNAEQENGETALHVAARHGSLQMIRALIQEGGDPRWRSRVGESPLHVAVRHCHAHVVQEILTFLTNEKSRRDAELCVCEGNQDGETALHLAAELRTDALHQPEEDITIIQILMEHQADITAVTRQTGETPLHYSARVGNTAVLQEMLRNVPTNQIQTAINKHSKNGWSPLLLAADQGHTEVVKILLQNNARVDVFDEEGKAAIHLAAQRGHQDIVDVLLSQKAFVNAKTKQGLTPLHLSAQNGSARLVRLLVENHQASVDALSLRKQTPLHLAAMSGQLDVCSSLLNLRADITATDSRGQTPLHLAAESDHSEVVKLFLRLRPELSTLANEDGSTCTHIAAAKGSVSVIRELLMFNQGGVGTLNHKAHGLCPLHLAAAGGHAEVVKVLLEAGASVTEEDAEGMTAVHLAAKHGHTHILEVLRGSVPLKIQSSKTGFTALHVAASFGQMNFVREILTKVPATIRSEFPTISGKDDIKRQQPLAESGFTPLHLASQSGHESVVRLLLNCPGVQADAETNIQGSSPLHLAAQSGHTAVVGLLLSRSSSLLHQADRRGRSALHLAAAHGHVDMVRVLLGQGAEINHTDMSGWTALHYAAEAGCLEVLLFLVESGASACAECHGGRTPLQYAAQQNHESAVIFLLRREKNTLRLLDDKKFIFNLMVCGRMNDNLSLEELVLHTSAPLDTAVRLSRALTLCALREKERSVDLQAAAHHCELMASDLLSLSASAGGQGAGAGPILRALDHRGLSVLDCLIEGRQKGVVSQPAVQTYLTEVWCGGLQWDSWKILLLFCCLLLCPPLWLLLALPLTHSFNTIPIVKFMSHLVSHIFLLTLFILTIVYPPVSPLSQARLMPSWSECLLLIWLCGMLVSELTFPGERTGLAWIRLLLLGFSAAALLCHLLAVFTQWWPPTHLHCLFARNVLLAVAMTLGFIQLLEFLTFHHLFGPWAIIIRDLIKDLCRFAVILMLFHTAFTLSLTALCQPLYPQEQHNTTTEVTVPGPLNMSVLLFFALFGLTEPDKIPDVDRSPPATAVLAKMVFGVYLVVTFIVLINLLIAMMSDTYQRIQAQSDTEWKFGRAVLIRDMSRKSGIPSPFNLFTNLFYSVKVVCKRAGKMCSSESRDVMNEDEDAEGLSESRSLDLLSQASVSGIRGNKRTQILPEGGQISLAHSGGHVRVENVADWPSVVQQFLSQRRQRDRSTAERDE

intracellular calcium response in TRPML3-transfected cells [1]	TRPML3 activation in whole-cell patch-clamp ([2]; control compound)	⊗F340/F380 (TRPML3) [1]	Emax [3]	nA/pF (-80 mV) (TRPML3) [2]	EC50 [4]	Emax [4]	kinetics of intracellular calcium increase ([1]; TRPML3-transfected HEK293 cells)	Structure (SMILES)	average current density relative to constitutively active TRPML3 A419P [2]	⊗F340/F380 (Control) [5]	response to intracellular application (infusion) [6]
		0.52 ±0.05	119 ± 5%	−0.02 ±0.01 nA/pF	> 29.9 µM	2 ± 1%		CCOc1ccc(S(=O)(=O)N2CCCCC2)c(C)c1C [SF-32, 1-(4-ethoxy-2,3-dimethylphenyl)sulfonylpiperidine]			
		1.00 ±0.10	130 ± 20%	−0.19 ±0.03 nA/pF	> 29.9 µM	2 ± 1%		CCOc1ccc(S(=O)(=O)N2CCCCCC2)c2ccccc12 [SF-31, 1-(4-ethoxynaphthalen-1-yl)sulfonylazepane]	comparable to average current densities obtained from cells expressing the constitutively active varitint-waddler mutant isoform A419P	−0.011 ±0.001	
		0.72 ±0.05	135 ± 20%	−0.14 ±0.02 nA/pF	> 29.9 µM	8 ± 1%		Cc1ccc(S(=O)(=O)n2nccc2-c2c(-c3ccc(Cl)cc3)noc2C)cc1 [SF-11, 3-(4-chlorophenyl)-5-methyl-4-[2-(4-methylphenyl)sulfonylpyrazol-3-yl]-1,2-oxazole]			elicited responses when applied intracellularly
		0.56 ±0.03	102 ± 22%	−0.07 ±0.01 nA/pF	> 29.9 µM	2 ± 1%		COc1ccccc1C1CN=NC12CCCc1ccccc1C2=O (centres unmarked) [SF-61, 4-(2-methoxyphenyl)spiro[3,4-dihydropyrazole-5,8’-6,7-dihydro-5H-benzo[7]annulene]-9’-one]			

The remaining lines, values behind:

Structure (SMILES)	intracellular calcium response in TRPML3-transfected cells [1]	TRPML3 activation in whole-cell patch-clamp ([2]; control compound)	⊗F340/F380 (TRPML3) [1]	Emax [3]	nA/pF (-80 mV) (TRPML3) [2]	EC50 [4]	Emax [4]	kinetics of intracellular calcium increase ([1]; TRPML3-transfected HEK293 cells)	average current density relative to constitutively active TRPML3 A419P [2]	⊗F340/F380 (Control) [5]	response to intracellular application (infusion) [6]
CCCN(CCC)S(=O)(=O)c1ccc(C(=O)O)cc1 [probenicid, 4-(dipropylsulfamoyl)benzoic acid, reference compound]	did not elicit any responses	did not activate TRPML3									
CCOc1ccc(S(=O)(=O)NC(C)(C)C)cc1-c1nc(=O)c2c([nH]1)c(C(C)(C)C)nn2C [SN-1, N-tert-butyl-3-(3-tert-butyl-1-methyl-7-oxo-4H-pyrazolo[4,3-d]pyrimidin-5-yl)-4-ethoxybenzenesulfonamide]			1.15 ±0.06	151 ± 14%	−0.33 ±0.10 nA/pF	> 29.9 µM	6%		comparable to average current densities obtained from cells expressing the constitutively active varitint-waddler mutant isoform A419P	0.005 ±0.004	
CCCOc1cc(C)c(Cl)cc1S(=O)(=O)N(CC)CC [SF-33, 5-chloro-N,N-diethyl-4-methyl-2-propoxybenzenesulfonamide]			0.65 ±0.10	119 ± 21%	−0.06 ±0.02 nA/pF	> 29.9 µM	2 ± 1%	slowest kinetics			
